Molecules are shown by their SMILES.

The record followed here is ChEMBL document CHEMBL4513216, “Probing the Open Global Health Chemical Diversity Library for Multistage-Active Starting Points for Next-Generation Antimalarials” (ACS Infect Dis, 2020).

A short description of this data set: Toxicity liver stage against HepG2, at 10uM. The arrangement: test concentration 10 uM, cell line HepG2-A16-CD81EGFP. To be noted: human, HepG2-A16-CD81EGFP cells; read-out: INHIBITION
Format: cell-based. The procedure, abridged: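 Uninfected HepG2-A16-CD81EGFP cells, 3 × 10^3 per well, 1536-well, plated on prespotted compound at 10 μM final, parasite-free screening media added to match infected plates; puromycin 10 μM positive, DMSO 0.5% negative; run in parallel with 48 h PbLuc assay at 37 °C, 5% CO2; viability by CellTiter-Glo luminescence, normalized to controls.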

On to `CC1CCCN(CCNC(=O)c2ccn(-c3cccc(F)c3)n2)C1` (configuration not stated), for which the cytotoxicity at 10 µM was -3.25%.

Take `CN(C)Cc1noc2c1CN(C(=O)c1ccncc1)CC2`: the cytotoxicity at 10 µM was -1.28%.

With `Cc1csc(N2CCN(CC(=O)N3CCNC3=O)CC2C)n1` (configuration not stated), the cytotoxicity at 10 µM is -12.4%.

For `Cc1ccsc1C(O)CNS(=O)(=O)Cc1ccc(F)cc1` (configuration not stated), the cytotoxicity at 10 µM is -4.38%.

Consider `Cc1oc(-c2ccco2)nc1CNC1CCCN(c2cccnn2)C1` (configuration not stated), for which the cytotoxicity at 10 µM is -2.87%.

Consider `CCOc1ccnc(N2CCN(C(=O)c3cccnc3O)CC2)n1`, for which the cytotoxicity at 10 µM is -6.51%.

Turning to `COC(=O)C(C)(C)NC(=O)C1CC(=O)N(CC2CC2)C1` (configuration not stated), the cytotoxicity at 10 µM was -142%.

In the case of `O=C(C1CCOCC1)N1CCC2(CC1)CN(c1ccsc1)C(=O)CO2`, the cytotoxicity at 10 µM was -63.4%.

On to `Cc1cnn(CCNCc2csc(-c3cccs3)n2)c1`, for which the cytotoxicity at 10 µM is -9.91%.

Consider `C[C@@H]1CN(C2CCN(Cc3nn(C)c4cccc(Cl)c34)CC2)C[C@H](C)O1`, for which the cytotoxicity at 10 µM was -6.48%.

Regarding `CC(=O)N1CCCCC1c1nnc2n1CCNC2` (configuration not stated), the cytotoxicity at 10 µM stood at 14.7%.

Take `CC(C)N(CCCNC(=O)C1CC(=O)N(C)C1)S(C)(=O)=O` (configuration not stated): the cytotoxicity at 10 µM is 8.35%.

Regarding `COC(=O)c1cccn1C1CCN(CCN2C(=O)CCC2=O)CC1`, the cytotoxicity at 10 µM turned out to be 0.207%.

Regarding `O=S(=O)(CCOc1ccc(F)cc1)Nc1cnn(CC(F)F)c1`, the cytotoxicity at 10 µM was -4.87%.

In the case of `Cc1n[nH]c(C)c1CNCC(O)c1ccc(F)c(F)c1` (configuration not stated), the cytotoxicity at 10 µM stood at 4.32%.

Turning to `COC(=O)CCC(=O)N1CCC2(CN(Cc3ccccc3)C2)C1`, the cytotoxicity at 10 µM stood at 12.3%.

In the case of `Cc1cc(C(=O)N(C)Cc2cnn(C)c2)c(NC(=O)C(C)(C)C)s1`, the cytotoxicity at 10 µM was 0.254%.

As for `CCOCc1ncn2c1CN(S(=O)(=O)c1cccs1)CC2`, the cytotoxicity at 10 µM was found to be 0.719%.

Take `CCOC1CC2(CCN(C(=O)COC)CC2)c2cc(F)ccc21` (configuration not stated): the cytotoxicity at 10 µM was -136%.

`CCOc1ncccc1NC(=O)N1CCN(c2cccc(C)c2C)CC1`: the cytotoxicity at 10 µM was found to be 81.2%.

For `O=C(CNC(Cn1cccn1)c1ccccc1)Nc1cnccn1` (configuration not stated), the cytotoxicity at 10 µM is 7.34%.

Take `Cc1ccc(N2CCC(C(O)c3cccs3)CC2)nn1` (configuration not stated): the cytotoxicity at 10 µM is -49.1%.

Take `COCCNC(=O)N1CCN(C(C)C(=O)NC2CCCC2)CC1` (configuration not stated): the cytotoxicity at 10 µM turned out to be 1.16%.

`CNC(=O)C(C)CNC(=O)c1coc(COc2cccc(F)c2F)n1` (configuration not stated): the cytotoxicity at 10 µM came out at 5.21%.

Regarding `CN(CCn1ccc2ccccc21)C(=O)CS(C)(=O)=O`, the cytotoxicity at 10 µM was -8.14%.

As to `NC1CC(C(F)(F)F)=NC=C1c1ccccc1` (configuration not stated), the cytotoxicity at 10 µM is -9.16%.

For `O=C(NCCc1cc(N2CCOCC2)nc(N2CCCC2)n1)C1CC1`, the cytotoxicity at 10 µM was 6.8%.

On to `CN1CCN(CC2(O)CCN(C(=O)CCc3ccccc3F)C2)CC1` (configuration not stated), for which the cytotoxicity at 10 µM is -2%.

With `O=C(Nc1cccc(F)c1)N1CCC(CO)(Nc2ccccc2)CC1`, the cytotoxicity at 10 µM is -5.04%.

Turning to `CN(C(=O)Cc1ccc(F)cc1)C1CCN(c2ccccn2)CC1`, the cytotoxicity at 10 µM is -15.8%.

For the compound `O=C(C(CNCc1cccnc1)c1ccccc1)N1CCOCC1` (configuration not stated), the cytotoxicity at 10 µM stood at 2.49%.

In the case of `O=C(c1ccc(-n2cncn2)cc1)N1CCN(c2cnccn2)CC1`, the cytotoxicity at 10 µM was found to be 2.45%.

As for `Cc1cc(CNC(=O)NC(C)c2ccccc2)no1` (configuration not stated), the cytotoxicity at 10 µM stood at 10.4%.

On to `CCn1nc2c(cc1=O)CN(Cc1nc3ccccc3c(=O)[nH]1)CC2`, for which the cytotoxicity at 10 µM was -4.71%.

As to `c1cc(C2CCN(c3cnccn3)CC2)ccn1`, the cytotoxicity at 10 µM came to 3.94%.

Consider `CCSC1(CNc2ncc(Br)cn2)CCOCC1`, for which the cytotoxicity at 10 µM is -2.72%.

`Cc1nn(C)cc1C(=O)NC(CC(C)C)C(=O)Nc1cc[nH]n1` (configuration not stated): the cytotoxicity at 10 µM is -2.33%.

Regarding `Cc1ccc(-c2nccn2-c2ccc(OC3CCN(C)CC3)cc2)o1`, the cytotoxicity at 10 µM was -10.4%.

`CN(Cc1nnc(C2CC2)n1C)S(=O)(=O)c1ccccc1C#N`: the cytotoxicity at 10 µM is 14.9%.

For `Cn1cc(CN2CC[C@@H](O)[C@@H]2Cc2ccccc2)cn1`, the cytotoxicity at 10 µM is -71.2%.

As to `CCc1nccn1C1CCCN(C(=O)c2ccc(OC)c(OC)c2)C1` (configuration not stated), the cytotoxicity at 10 µM is -20.6%.

`CC(C)N1CCCCC1c1cc(CO)[nH]n1` (configuration not stated): the cytotoxicity at 10 µM came to 4.61%.

On to `FC(F)(F)COc1ccc(CSCc2ccon2)cn1`, for which the cytotoxicity at 10 µM is -4.52%.

Regarding `Cc1ccc(-c2ccc(C(=O)NCCS(N)(=O)=O)c(F)c2)cc1`, the cytotoxicity at 10 µM came out at 11.3%.

Take `Cc1ccc(NC(=O)CN2CCCNC2=O)c(SC(F)(F)F)c1`: the cytotoxicity at 10 µM is -1.96%.

In the case of `Cc1cccc(CN2CCc3c(CNC(=O)CC#N)nn(C)c3C2)n1`, the cytotoxicity at 10 µM is 4.89%.

Turning to `CCc1noc(CNc2ccc(CC(=O)N3CCSCC3)cc2)n1`, the cytotoxicity at 10 µM was 3.73%.

For the compound `CCc1nn(C)c2[nH]nc(NC(=O)c3cccnc3OC)c12`, the cytotoxicity at 10 µM is -8.98%.

As to `CC(C)Oc1ccccc1CNC(=O)N(C)C(C)CS(C)(=O)=O` (configuration not stated), the cytotoxicity at 10 µM is -48.4%.

`O=C(NC1CC1)[C@@H]1CCO[C@@H]2CCN(Cc3ccsc3)C[C@H]21`: the cytotoxicity at 10 µM was 4.4%.

For `Cc1ccc(-c2nnc(CCC(=O)N3CCCC3c3ccc[nH]3)o2)cc1` (configuration not stated), the cytotoxicity at 10 µM is -1.31%.

As for `Cc1ccc(OCCC(=O)NC(C)c2ccncc2)cc1` (configuration not stated), the cytotoxicity at 10 µM was -3.86%.

As to `CCc1sc(C(=O)N2CCC(Nc3ccc(C)nn3)CC2)cc1C`, the cytotoxicity at 10 µM was determined as 1.86%.

Consider `O=C(c1ccoc1)N1C[C@@H]2OCCN(c3ncccn3)[C@@H]2C1`, for which the cytotoxicity at 10 µM was 5.09%.

`COCc1nc(C(=O)NS(=O)(=O)c2ccc(Cl)cc2F)cs1`: the cytotoxicity at 10 µM stood at 8.13%.

With `C1CCC(NCCN2CCOCC2)C1`, the cytotoxicity at 10 µM was -145%.

For `Cc1ccccc1CCCN(C)S(C)(=O)=O`, the cytotoxicity at 10 µM was 5.41%.

As to `Cc1cc(C)nc(Nc2nccnc2C2CCCN(C(CO)CO)C2)n1` (configuration not stated), the cytotoxicity at 10 µM came to 0.216%.

As to `Cn1cccc1C(=O)NC1(C(=O)NCC2CC2)CCCC1`, the cytotoxicity at 10 µM is -3.29%.

Turning to `CN(C)C(=O)N1CCN(C(=O)c2ccc(Cl)cc2)CC2(CNC(=O)C2)C1` (configuration not stated), the cytotoxicity at 10 µM came to 10.5%.

For `CC(C)c1ncc(Cl)c(C(=O)N2CCN(C3CCCC3)CC2)n1`, the cytotoxicity at 10 µM worked out at 8.69%.

In the case of `CN(C)CC(=O)N1C[C@@H]2CC[C@H](Oc3ccccc3Cl)[C@@H]2C1`, the cytotoxicity at 10 µM was found to be 3.22%.

As to `CN(C)CC(c1ccccc1)N(C)C(=O)c1cccc(NCC(=O)O)c1` (configuration not stated), the cytotoxicity at 10 µM stood at 3.7%.

On to `Cc1n[nH]c(C)c1-c1nccnc1CC1CCN(S(C)(=O)=O)C1` (configuration not stated), for which the cytotoxicity at 10 µM was -10.4%.

On to `Cc1n[nH]c(C(=O)NCc2ccnc(OCC(F)(F)F)c2)c1Br`, for which the cytotoxicity at 10 µM stood at 5.67%.

In the case of `Cn1ccnc1CN1CCC2(CC1)CCN(Cc1ccoc1)C2`, the cytotoxicity at 10 µM was -6.08%.

Consider `CC(N1CCN(C(=O)NCc2cccc(C#N)c2)CC1)C(F)(F)F` (configuration not stated), for which the cytotoxicity at 10 µM was 6.31%.

Take `CO[C@H]1CN(C(=O)c2ccc3oc(C)cc3c2)C[C@@]12CCCO2`: the cytotoxicity at 10 µM is -6.14%.

As for `CNc1cc(N2CCCC2CNCc2cccnc2C)ncn1` (configuration not stated), the cytotoxicity at 10 µM stood at 0.759%.

Take `Cc1cnc(NCCc2c[nH]cn2)nc1-c1ccnn1C`: the cytotoxicity at 10 µM is -2.53%.

`COCCC(=O)N1CCC2(COCc3cnc(N4CCOCC4)nc32)C1` (configuration not stated): the cytotoxicity at 10 µM came out at 2.21%.

As to `CO[C@H]1CN(CC2CCOCC2)[C@@H]2CCCO[C@H]12`, the cytotoxicity at 10 µM was -100%.

Regarding `CCC1CN(C(=O)COc2ccc(NC(C)=O)cc2)CCO1` (configuration not stated), the cytotoxicity at 10 µM was -9.4%.

Regarding `Cc1nc(Nc2nnc(C)s2)cc(C2CCCN2)n1` (configuration not stated), the cytotoxicity at 10 µM was found to be 3.81%.

On to `CC(O)CN1CCC(CNCc2cccc(C(F)(F)F)c2)CC1` (configuration not stated), for which the cytotoxicity at 10 µM is -15.2%.

Turning to `CN(C)Cc1nnn2c1CN(Cc1cccnc1)CCC2`, the cytotoxicity at 10 µM amounted to 5.69%.

As for `N#Cc1ncn(CCC(=O)Nc2c(Cl)cccc2Cl)n1`, the cytotoxicity at 10 µM was -11.4%.

Consider `COc1ccccc1S(=O)(=O)N1CC(N(C)C)Cc2ccccc21` (configuration not stated), for which the cytotoxicity at 10 µM came to 0.243%.

For `CCOCCn1nc(C)cc1C(=O)N(C)Cc1cccc2ncccc12`, the cytotoxicity at 10 µM was determined as 4.2%.

Turning to `Cc1ccccc1CN1CC[C@H](c2nnc(-c3cncn3C)o2)C1`, the cytotoxicity at 10 µM came out at 5.08%.

`CCCN1C(=O)[C@@H]2[C@@H](CCN2C(=O)COC)N(Cc2cccs2)C1=O`: the cytotoxicity at 10 µM was found to be 0.121%.

On to `CN(C)C(=O)[C@@H]1CC[C@@H]2[C@@H](CCN2Cc2nccs2)O1`, for which the cytotoxicity at 10 µM worked out at 1.97%.

With `CCN(Cc1ccc(Cl)s1)S(=O)(=O)CCOC`, the cytotoxicity at 10 µM is 12.1%.

Consider `Cc1ncsc1C(=O)NCCNc1ncccn1`, for which the cytotoxicity at 10 µM was 1.76%.

Regarding `Cc1ccc(CN(C)C(=O)CN2CCCC(Cn3cncn3)C2)cc1` (configuration not stated), the cytotoxicity at 10 µM was -6.41%.

Consider `Cc1noc([C@@]23CCO[C@@H]2CCN(C(=O)CCC(C)C)C3)n1`, for which the cytotoxicity at 10 µM was 10.3%.

For the compound `CCOCC1(CNCc2cc(O)c3cc(C)ccc3n2)CC1`, the cytotoxicity at 10 µM is -9.19%.

With `Cn1c(N2CCOCC2)nc2cc(C(=O)N[C@@H]3CC[C@@H](N)C3)ccc21`, the cytotoxicity at 10 µM was -1.07%.

As for `CNC(=O)CC1CCN(C(=O)Nc2ccc(-c3cc[nH]n3)cc2)CC1`, the cytotoxicity at 10 µM was determined as 6.8%.

Take `CCn1cnnc1C1CCN(C(=O)CCCOc2ccccc2)CC1`: the cytotoxicity at 10 µM came out at 0.927%.

With `Cn1cc2ncn([C@H]3CCN(Cc4ccccc4)C3)c(=O)c2n1`, the cytotoxicity at 10 µM worked out at 2.89%.

With `CCc1nnc2n1CCN(C(=O)Cc1nc(-c3ccco3)oc1C)C2`, the cytotoxicity at 10 µM is 1.19%.

In the case of `Cc1ccc(N2CCc3sc(C(=O)N4CCOCC4)cc32)nn1`, the cytotoxicity at 10 µM is -0.142%.

With `O=C(N1CCCC1)N1CCN(Cc2cccnc2)c2ncccc2C1`, the cytotoxicity at 10 µM stood at 3.33%.

Consider `CCc1ncc(CN2CCN(CCOC)CC2)cn1`, for which the cytotoxicity at 10 µM was -21.7%.

`CN(C)CC(=O)N1CCCC2(CCC(=O)N(CCc3c[nH]cn3)C2)C1` (configuration not stated): the cytotoxicity at 10 µM was -8.77%.

`CN(CCO)C[C@@H]1CN(C(=O)c2c(F)cccc2Cl)C[C@@H]1CO`: the cytotoxicity at 10 µM was -9%.
